Screening data from PubChem.
Wee1 stabilizer – inhibitors of human Wee1 degradation; P30291; HeLa Luc-Wee1K328M stability, luciferase luminescence; 100% = proteasome inhibitor MG132 effect; reporter increase, % at 5 µM; 220,000 tested, 1.2% active; AID 1321;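 active = activation above the mean of all tested compounds plus 3 SD, set per screening run, cut at about 8.8% in these data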;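 note: cells exposed to compound for 20 h before luminescence read; 0% = DMSO alone and 100% = MG132 at 30 µM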
FXIIa inh 1536 – inhibitors of human coagulation factor XIIa; P00748; purified FXIIa, Boc-QGR-AMC fluorogenic substrate, 2 h; inhibition, % at 5 µM; 220,000 tested, 0.3% active; in the data active = inhibition above about 40%;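 note: 0% = enzyme with no compound and 100% = blank without enzyme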
Thrombin inh – blocks human thrombin protease activity; alpha-thrombin, Boc-VPR-AMC fluorogenic substrate cleavage; inhibition, % at 5 µM; P00734; 220,000 tested, 0.26% active; AID 1046;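 active = inhibition at or above 40%; inactive = inhibition below 40%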;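 note: 0% = enzyme with no compound and 100% = wells without enzyme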
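Test system: human alpha-thrombin; medium: pH 7.5 Tris-saline with Tween 20; times: reaction at room temperature; signal: AMC fluorescence at 355 nm excitation and 460 nm emission; also added: Boc-VPR-AMC substrate, 15 µM final; dosing: one concentration per compound, 5 µM, with 0.2% DMSO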
hK5 inh – blocks human kallikrein 5 protease activity; recombinant hK5, fluorogenic AMC substrate cleavage; Q9Y337; 210,000 tested, 0.59% active; inhibition, % at 5 µM;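 active = inhibition of 40% or more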;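 note: 0% = enzyme controls without compound and 100% = no-enzyme blanks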
FXIa inh – inhibitors of human coagulation factor XIa | P03951 | purified FXIa, Boc-Glu-Ala-Arg-AMC fluorogenic substrate | inhibition, % at 5 µM | 220,000 tested, 0.14% active | AID 798;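 active = inhibition of at least 40%; inactive = inhibition below 40%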;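 note: fluorescence of freed AMC excited at 355 nm; 0% = enzyme without compound and 100% = no enzyme blank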
Target sequence (P03951 19-387 limits assumed): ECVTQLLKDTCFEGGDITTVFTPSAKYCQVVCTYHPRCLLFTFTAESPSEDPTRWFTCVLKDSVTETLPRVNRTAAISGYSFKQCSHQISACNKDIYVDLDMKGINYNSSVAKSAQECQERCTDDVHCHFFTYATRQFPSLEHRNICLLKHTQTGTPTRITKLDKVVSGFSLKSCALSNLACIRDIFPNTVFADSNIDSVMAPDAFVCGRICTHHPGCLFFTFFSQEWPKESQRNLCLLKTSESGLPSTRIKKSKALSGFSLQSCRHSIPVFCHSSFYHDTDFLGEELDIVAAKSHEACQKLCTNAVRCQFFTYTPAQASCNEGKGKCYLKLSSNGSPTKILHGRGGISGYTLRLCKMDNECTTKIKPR
Target sequence (P03951 388-625 limits assumed): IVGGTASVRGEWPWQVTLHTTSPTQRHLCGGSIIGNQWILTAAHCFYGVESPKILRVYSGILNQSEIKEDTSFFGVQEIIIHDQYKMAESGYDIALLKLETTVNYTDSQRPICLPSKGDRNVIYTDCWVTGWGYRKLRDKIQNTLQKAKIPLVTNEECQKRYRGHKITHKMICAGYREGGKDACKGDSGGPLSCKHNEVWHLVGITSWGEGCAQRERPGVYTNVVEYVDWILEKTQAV
Numbers without * were called inactive. The list is not random: actives were taken first. Their share in the collection is about 2.2%.

Cc1c(C(=O)Nc2cccc([N+](=O)[O-])c2)csc1-c1ccccc1 was read as Wee1 stabilizer 10*, FXIIa inh 1536 10, Thrombin inh -2, hK5 inh 0 and FXIa inh 4.
`Cc1ccccc1OCCCCc1c(C)n[nH]c1C` gave Wee1 stabilizer 10*, FXIIa inh 1536 11, Thrombin inh 0, hK5 inh 13 and FXIa inh -4.
Screening COC(=O)c1c(SCC(=O)Nc2ccc(C)cc2)nc(=O)[nH]c1C returned Wee1 stabilizer 2, FXIIa inh 1536 26, Thrombin inh 34, hK5 inh 74* and FXIa inh 29.
Screening Cc1ccc(CN2CCN(/N=C/c3cccs3)CC2)cc1 returned Wee1 stabilizer -1, FXIIa inh 1536 11, Thrombin inh -1, hK5 inh -11 and FXIa inh 7.
Screening Cc1ccc(-c2csc(N/N=C/c3ccco3)n2)c(C)c1 returned Wee1 stabilizer 9.6*, FXIIa inh 1536 9, Thrombin inh -8, hK5 inh -10 and FXIa inh 22.
Cc1cccc(NC2SC(=O)N(c3ccccc3)C2=O)c1 (stereo not given) was read as Wee1 stabilizer 1, FXIIa inh 1536 18, Thrombin inh 29, hK5 inh 80* and FXIa inh 9.
CC1CN(S(=O)(=O)c2ccc(NC(=O)c3cc(-c4ccccc4O)n[nH]3)cc2)CC(C)O1 (stereo not given) was read as Wee1 stabilizer -4, FXIIa inh 1536 25, Thrombin inh 2, hK5 inh -3 and FXIa inh 2.
`O=C(CSc1nc2ccccc2[nH]1)NC1CCCC1` gave Wee1 stabilizer 2, FXIIa inh 1536 6, Thrombin inh -6, hK5 inh -2 and FXIa inh -1.
`CCC(=O)N1c2ccccc2NC2=C(C(=O)CCC2)C1c1ccc(N(C)C)cc1` (stereo not given) gave Wee1 stabilizer -4, FXIIa inh 1536 9, Thrombin inh 14, hK5 inh 43* and FXIa inh 5.
`COc1cc(Cl)c(S(=O)(=O)N2CC(C)OC(C)C2)cc1Cl` (stereo not given) gave Wee1 stabilizer 0, FXIIa inh 1536 32, Thrombin inh 26, hK5 inh 54* and FXIa inh 13.
For N/C(=N\NC(=O)c1cccs1)c1cc2cc(Cl)ccc2oc1=O the results were Wee1 stabilizer -2, FXIIa inh 1536 6, Thrombin inh -2, hK5 inh -7 and FXIa inh -2.
O=C(CN1CCOCC1)N1CCc2ccccc2C(c2ccccc2)C1 (stereo not given) was read as Wee1 stabilizer -3, FXIIa inh 1536 -2, Thrombin inh 20, hK5 inh 73* and FXIa inh 10.
COc1cccc(N2C(=O)CC(NNc3nc4ccccc4s3)C2=O)c1 (stereo not given) was read as Wee1 stabilizer -3, FXIIa inh 1536 14, Thrombin inh 19, hK5 inh 40* and FXIa inh 18.
For Cc1nc2cc(NC(=O)Nc3ccc(N4CCOCC4)cc3)ccc2n1C the results were Wee1 stabilizer 10*, FXIIa inh 1536 17, Thrombin inh 5, hK5 inh -8 and FXIa inh 8.
Screening O=C(NCCCN1CCOCC1)c1ccc(Br)s1 returned Wee1 stabilizer 0, FXIIa inh 1536 4, Thrombin inh 5, hK5 inh -23 and FXIa inh 0.
Cc1cc(OCc2ccc(C(=O)NN=C3CCCC3)cc2)ccc1Cl was read as Wee1 stabilizer 3, FXIIa inh 1536 10, Thrombin inh -2, hK5 inh -19 and FXIa inh 9.
O=C(NC1CCCCC1)C(c1ccc(F)cc1)N(Cc1ccco1)C(=O)CN1C(=O)c2ccccc2S1(=O)=O (stereo not given) was read as Wee1 stabilizer 9.9*, FXIIa inh 1536 -1, Thrombin inh 10, hK5 inh -3 and FXIa inh -3.
For O=C(CSc1ncnc2sc3c(c12)CCC3)Nc1ccccc1C(=O)O the results were Wee1 stabilizer 2, FXIIa inh 1536 12, Thrombin inh 4, hK5 inh 5 and FXIa inh 2.
`COc1ccc(N(C(=O)C(C)C)S(=O)(=O)c2cccc([N+](=O)[O-])c2)cc1` gave Wee1 stabilizer 3, FXIIa inh 1536 3, Thrombin inh -6, hK5 inh -16 and FXIa inh -9.
`N/C(=N\OC(=O)COc1ccc2ccccc2c1Br)c1ccncc1` gave Wee1 stabilizer 3, FXIIa inh 1536 2, Thrombin inh -8, hK5 inh -6 and FXIa inh -2.
